Data taken from article PMC3291815 (Circulation Research, 2011).
Where two headings read alike, the source gives them in different places. Each block holds one molecule with its values, some of them ahead of it. Positions of bridges follow the written chain, without caps; N, C: chain ends. No end group written: not given here.

B1: CD40L (recombinant, His- and c-myc-tag fusion protein, E108 to L261) (ligand)
chain: ENSFEMQKGDQNPQIAAHVISEASSKTTSVLQWAEKGYYTMSNNLVTLENGKQLTVKRQGLYYIYAQVTFCSNREASSQAPFIASLCLKSPGRFERILLRAANTHSSAKPCGQQSIHLGGVFELQPGASVFVNVTDPSQVSHGTGFTSFGLLKL

Assays:
[1] = format: in vivo, C57BL/6J mice; conditions: after intraperitoneal injection, FITC-coupled peptide, plasma fluorescence
Method in brief: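 C57BL/6J mice received a single intraperitoneal injection of FITC- or TAMRA-labelled cyclized peptide or its scrambled control, at 100 or 200 μg. Plasma samples were collected at set time points, and peptide level was followed by plasma fluorescence.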

[2] = tested on: Murine fibroblasts over-expressing CD40L; format: cell-based; conditions: flow cytometry; not to mock-transfected control cells
[3] = biological target: T1, CD40L-Mac-1 I-domain interaction (Homo sapiens, UniProt P29965); format: binding
T1 sequence (P29965 108-261): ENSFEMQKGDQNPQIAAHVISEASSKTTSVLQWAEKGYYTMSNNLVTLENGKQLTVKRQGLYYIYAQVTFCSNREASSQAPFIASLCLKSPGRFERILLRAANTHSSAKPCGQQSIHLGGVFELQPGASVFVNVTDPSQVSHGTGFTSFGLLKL
Method in brief: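 Recombinant CD40L (residues E108–L261, His- and c-myc-tagged) was incubated with immobilized Mac-1 I-domain alongside a range of cyclized peptide or scrambled peptide concentrations. Bound CD40L was detected with anti-c-myc-HRP and TMB substrate by colorimetric read-out. Anti-CD40L (100 μg/ml) and saline served as controls.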

[4] = biological target: B1; assay: dynamic cell adhesion assay
[5] = biological target: T2, Mac-1 I-domain (recombinant, His-tag fusion protein, R115 to S340) (UniProt P11215 131-356); assay: SPR
[6] = biological target: T2, Mac-1 I-domain (recombinant, His-tag …); assay: SPR; remark: listed apart in the source

T2 sequence (P11215 131-356): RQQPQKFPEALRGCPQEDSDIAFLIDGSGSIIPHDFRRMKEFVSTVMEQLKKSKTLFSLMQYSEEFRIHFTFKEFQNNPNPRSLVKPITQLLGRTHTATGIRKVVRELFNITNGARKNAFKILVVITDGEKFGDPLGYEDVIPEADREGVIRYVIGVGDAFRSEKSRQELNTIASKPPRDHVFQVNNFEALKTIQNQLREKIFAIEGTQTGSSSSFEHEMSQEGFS

Binding to Murine fibroblasts over-expressing CD40L [2]: concentration-dependently bound
Molecule: FITC-labeled cM7: cM7 coupled to fluorescein isothiocyanate (CEQLKKSKTLC; disulfide 1-11; also: FITC coupled, site not given here)
Time of highest plasma availability [1]: 30 min

IC50 [3]: 200 to 900 nM
Molecule: EQLKKSKTL [M7]

IC50 [4]: 206 nM
Molecule: CEQLKKSKTLC (disulfide 1-11) [cM7, cyclised version of peptide M7]

Molecule: B1
Kd [5]: 214 nM
Kd [6]: 671 nM
